Activity calls are given as the source filed them. The calls are words filed in the database; no cut-off is given here.
Target: T1, Orexin receptor type 2 (Homo sapiens, UniProt O43614)
T1 sequence (O43614 whole entry): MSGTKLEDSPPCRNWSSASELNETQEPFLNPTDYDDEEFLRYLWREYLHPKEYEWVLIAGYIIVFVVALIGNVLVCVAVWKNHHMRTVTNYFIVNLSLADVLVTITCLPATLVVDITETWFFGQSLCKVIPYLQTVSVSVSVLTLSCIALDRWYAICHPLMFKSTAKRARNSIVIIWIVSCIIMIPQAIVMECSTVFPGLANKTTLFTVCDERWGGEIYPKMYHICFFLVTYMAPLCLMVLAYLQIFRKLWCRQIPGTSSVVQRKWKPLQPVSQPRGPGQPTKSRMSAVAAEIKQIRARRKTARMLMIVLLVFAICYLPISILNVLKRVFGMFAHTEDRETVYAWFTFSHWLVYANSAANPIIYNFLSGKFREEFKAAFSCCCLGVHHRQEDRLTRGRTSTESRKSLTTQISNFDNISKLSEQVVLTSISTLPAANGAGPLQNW
Test: Agonist activity at human OX2R expressed in CHOK1 cells by calcium mobilization assay
Conditions: not given

| Structure (SMILES) | EC50 [nM] |
| --- | --- |
| COc1ccccc1C(=O)NCCNc1cccc(NS(=O)(=O)c2cc(-c3cccc(F)c3)ccc2OC)c1 | > 10000 |
| COc1ccc(-c2cccc(C(=O)N(C)C)c2)cc1S(=O)(=O)Nc1cccc(NCCNC(=O)c2ccccc2)c1 | > 10000 |
| COC(=O)c1cccc(-c2ccc(OC)c(S(=O)(=O)Nc3cccc(NCCNC(=O)c4ccccc4OC)c3)c2)c1 | > 10000 |
| COc1cccc(-c2ccc(OC)c(S(=O)(=O)Nc3cccc(NCCNC(=O)c4ccccc4OC)c3)c2)c1 | 800 |
| COc1ccc(-c2cccc(C(=O)N(C)C)c2)cc1S(=O)(=O)Nc1cccc(NCCNC(=O)c2cccc(Cl)c2)c1 | 94 |
| COc1ccc(-c2cccc(C(=O)N(C)C)c2)cc1S(=O)(=O)Nc1cccc(NCCNC(=O)c2ccccc2N(C)C)c1 [listing 1 of 2 here] | 28 |
| COc1ccccc1C(=O)NCCNc1cccc(NS(=O)(=O)c2cc(-c3ccccc3)ccc2OC)c1 | > 10000 |
| COc1ccccc1C(=O)NCCNc1cccc(NS(=O)(=O)c2cc(-c3cccc(C(=O)N4CCC4)c3)ccc2OC)c1 | 235 |
| COc1ccccc1C(=O)NCCNc1cccc(NS(=O)(=O)c2cc(-c3cccc(N)c3)ccc2OC)c1 | > 1000 |

Target: T1, Orexin receptor type 2
Test: Agonist activity at human OX2R expressed in CHOK1 cells by NFAT-response luciferase reporter gene assay
Assay type: cell-based
Conditions: cho-k1

| Structure (SMILES) | EC50 |
| --- | --- |
| COc1ccc(-c2cccc(C(=O)N(C)C)c2)cc1C(=O)Nc1cccc(NCCNC(=O)c2cccc(C)c2)c1 | Not Active |

Test system: Mus musculus
Test: Induction of wakefullness in C57BL/6J mouse assessed as increase in wake time by measuring EEG/EMG signals at 260 nmol, icv dosed on every other day during light phase
Assay type: functional
Conditions: not given
Summary of the method: (§1)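 Intracerebroventricular injection during the light phase, given at 6 h into the light phase (ZT6). Saline was the vehicle control. Sleep/wake states were scored from EEG/EMG recordings, and the read-out was cumulative time awake within 2 h after dosing. Wild-type C57BL/6J mice and OX1R/OX2R double-knockout mice were used.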

| Structure (SMILES) | Time [min] |
| --- | --- |
| COc1ccc(-c2cccc(C(=O)N(C)C)c2)cc1S(=O)(=O)Nc1cccc(NCCNC(=O)c2ccccc2N(C)C)c1.Cl | 53 |

Target: T2, Orexin receptor type 2 (Homo sapiens) (UniProt O43614)
T2 sequence (whole entry): T1 sequence (O43614 whole entry)
Test: Agonist activity at human OX2R expressed in CHOK1 cells at 10 uM by calcium mobilization assay relative to orexin-A
Assay type: functional, cell-based
Conditions: CHO-K1

| Structure (SMILES) | Efficacy |
| --- | --- |
| COc1ccccc1C(=O)N1CCC(CNS(=O)(=O)c2cc(C(C)C)c(C)cc2OC)CC1 | inactive |
| COc1ccccc1C(=O)N[C@H]1CC[C@H](CNS(=O)(=O)c2cc(C(C)C)c(C)cc2OC)CC1 | inactive |
| COc1ccccc1C(=O)NCCNc1ccc(NS(=O)(=O)c2cc(C(C)C)c(C)cc2OC)cc1 | 12% |
| COc1ccccc1C(=O)NCCNc1cccc(NS(=O)(=O)c2cc(C(C)C)c(C)cc2OC)c1 | 22% |
| COc1ccccc1C(=O)NCCNc1cc(C)ccc1NS(=O)(=O)c1cc(C(C)C)c(C)cc1OC | inactive |

Target: T2, Orexin receptor type 2 (Homo sapiens)
Test: Agonist activity at human OX2R expressed in CHOK1 cells at 10 uM by calcium mobilization assay relative to orexin-A
Conditions: CHO-K1

| Structure (SMILES) | Emax [%] |
| --- | --- |
| COc1ccccc1C(=O)NCCNc1cccc(NS(=O)(=O)c2cc(-c3cccc(F)c3)ccc2OC)c1 | 47 |
| COC(=O)c1cccc(-c2ccc(OC)c(S(=O)(=O)Nc3cccc(NCCNC(=O)c4ccccc4OC)c3)c2)c1 | 49 |
| COc1ccccc1C(=O)NCCNc1cccc(NS(=O)(=O)c2cc(-c3cccnc3)ccc2OC)c1 | 88 |
| COc1ccccc1C(=O)NCCNc1cccc(NS(=O)(=O)c2cc(-c3ccccc3)ccc2OC)c1 | 48 |
| COc1ccccc1C(=O)NCCNc1cccc(NS(=O)(=O)c2cc(-c3cccc(C(=O)N4CCC4)c3)ccc2OC)c1 | 85 |
| COc1ccccc1C(=O)NCCNc1cccc(NS(=O)(=O)c2cc(-c3cccc(N)c3)ccc2OC)c1 | 73 |

Target: T3, Orexin/Hypocretin receptor type 1 (Homo sapiens, UniProt O43613)
T3 sequence (O43613 whole entry): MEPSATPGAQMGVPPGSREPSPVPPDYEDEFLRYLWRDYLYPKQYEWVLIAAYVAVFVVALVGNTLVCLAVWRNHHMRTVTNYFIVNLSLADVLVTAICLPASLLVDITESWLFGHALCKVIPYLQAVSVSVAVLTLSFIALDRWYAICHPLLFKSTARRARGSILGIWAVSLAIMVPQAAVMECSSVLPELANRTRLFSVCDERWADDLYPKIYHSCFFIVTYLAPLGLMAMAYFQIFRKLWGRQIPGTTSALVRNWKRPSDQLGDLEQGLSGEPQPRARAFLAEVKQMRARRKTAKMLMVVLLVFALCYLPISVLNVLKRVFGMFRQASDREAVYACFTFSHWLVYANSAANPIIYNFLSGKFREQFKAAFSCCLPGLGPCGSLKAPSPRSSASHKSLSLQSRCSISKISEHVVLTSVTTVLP
Test: Agonist activity at human OX1R expressed in CHOK1 cells by calcium mobilization assay
Assay type: functional, cell-based, CHO-K1
Conditions: cho-k1

| Structure (SMILES) | EC50 |
| --- | --- |
| COc1ccc(-c2cccc(C(=O)N(C)C)c2)cc1C(=O)Nc1cccc(NCCNC(=O)c2cccc(C)c2)c1 | Not Active |

Same assay, conditions: read-out: EC50

| Structure (SMILES) | EC50 [nM] |
| --- | --- |
| COc1cccc(C(=O)NCCNc2cccc(NS(=O)(=O)c3cc(-c4cccc(C(=O)N(C)C)c4)ccc3OC)c2)c1 | 9250 |
| COc1ccc(-c2cccc(C(=O)N(C)C)c2)cc1S(=O)(=O)Nc1cccc(NCCNC(=O)c2ccccc2Cl)c1 | 6130 |
| COc1ccccc1C(=O)NCCNc1cccc(NS(=O)(=O)c2cc(-c3cccc(C(=O)N(C)C)c3)ccc2OC)c1 | 5230 |
| COc1ccc(-c2cccc(C(=O)N(C)C)c2)cc1S(=O)(=O)Nc1cccc(NCCNC(=O)c2cccc(Cl)c2)c1 | 5720 |
| COc1ccc(-c2cccc(C(=O)N(C)C)c2)cc1S(=O)(=O)Nc1cccc(NCCNC(=O)c2ccccc2N(C)C)c1 [listing 1 of 2 here] | 2750 |

Target: T4, Orexin/Hypocretin receptor type 1 (Homo sapiens) (UniProt O43613)
T4 sequence (whole entry): T3 sequence (O43613 whole entry)
Test: Agonist activity at human OX1R expressed in CHOK1 cells by calcium mobilization assay relative to orexin-A
Assay type: functional, cell-based
Conditions: CHO-K1

| Structure (SMILES) | Emax [%] |
| --- | --- |
| COc1cccc(C(=O)NCCNc2cccc(NS(=O)(=O)c3cc(-c4cccc(C(=O)N(C)C)c4)ccc3OC)c2)c1 | 49 |
| COc1ccc(-c2cccc(C(=O)N(C)C)c2)cc1S(=O)(=O)Nc1cccc(NCCNC(=O)c2ccccc2Cl)c1 | 50 |
| COc1ccccc1C(=O)NCCNc1cccc(NS(=O)(=O)c2cc(-c3cccc(C(=O)N(C)C)c3)ccc2OC)c1 | 46 |
| COc1ccc(-c2cccc(C(=O)N(C)C)c2)cc1S(=O)(=O)Nc1cccc(NCCNC(=O)c2cccc(Cl)c2)c1 | 73 |
| COc1ccc(-c2cccc(C(=O)N(C)C)c2)cc1S(=O)(=O)Nc1cccc(NCCNC(=O)c2cccc(C)c2)c1 | 100 |
| COc1ccc(-c2cccc(C(=O)N(C)C)c2)cc1S(=O)(=O)Nc1cccc(NCCNC(=O)c2ccccc2N(C)C)c1 [listing 2 of 2 here] | 55 |

Test system: not listed separately
Test: Stability in pH 8.0 buffer
Assay type: physicochemical
Conditions: not given

| Structure (SMILES) | Stability |
| --- | --- |
| Cc1ccc(S(=O)(=O)n2nc(OC(=O)c3c(-c4ccccc4Cl)noc3C)cc2N)cc1 | Unstable |

Test system: Mus musculus
Test: Induction of wakefullness in C57BL/6J mouse assessed as EEG/EMG signals at 32 to 260 nmol, icv dosed on every other day during light phase
Assay type: functional, organism-based
Conditions: not given
Summary of the method: as §1

| Structure (SMILES) | Activity |
| --- | --- |
| COc1ccc(-c2cccc(C(=O)N(C)C)c2)cc1S(=O)(=O)Nc1cccc(NCCNC(=O)c2ccccc2N(C)C)c1 [listing 2 of 2 here] | Dose-dependent effect |

Target: T2, Orexin receptor type 2 (Homo sapiens)
Test: Agonist activity at human OX2R expressed in CHOK1 cells at 10 uM by NFAT-response luciferase reporter gene assay relative to orexin-A
Assay type: cell-based
Conditions: CHO-K1

| Structure (SMILES) | Efficacy [%] |
| --- | --- |
| COc1ccccc1C(=O)N1CCC(CNS(=O)(=O)c2cc(C(C)C)c(C)cc2OC)CC1 | 16 |
| COc1ccccc1C(=O)N[C@H]1CC[C@H](CNS(=O)(=O)c2cc(C(C)C)c(C)cc2OC)CC1 | 24 |
| COc1ccccc1C(=O)NCCNc1ccc(NS(=O)(=O)c2cc(C(C)C)c(C)cc2OC)cc1 | 18 |
| COc1ccccc1C(=O)NCCNc1cccc(NS(=O)(=O)c2cc(C(C)C)c(C)cc2OC)c1 | 33 |
| COc1ccccc1C(=O)NCCNc1cc(C)ccc1NS(=O)(=O)c1cc(C(C)C)c(C)cc1OC | 9 |

Target: T2, Orexin receptor type 2 (Homo sapiens)
Test: Agonist activity at human OX2R expressed in CHOK1 cells at 1 uM by calcium mobilization assay relative to orexin-A
Assay type: functional, cell-based
Conditions: CHO-K1

| Structure (SMILES) | Emax [%] |
| --- | --- |
| COc1ccccc1C(=O)NCCNc1cccc(NS(=O)(=O)c2cc(-c3cccc(C(=O)N(C)C)c3)ccc2OC)c1 | 74 |
| COc1cccc(-c2ccc(OC)c(S(=O)(=O)Nc3cccc(NCCNC(=O)c4ccccc4OC)c3)c2)c1 | 54 |
| CNC(=O)c1cccc(-c2ccc(OC)c(S(=O)(=O)Nc3cccc(NCCNC(=O)c4ccccc4OC)c3)c2)c1 | 98 |

Target: T1, Orexin receptor type 2
Test: biochemical
Conditions: not given

| Structure (SMILES) | Ki [nM] |
| --- | --- |
| COc1ccc(-c2cccc(C(=O)N(C)C)c2)cc1S(=O)(=O)Nc1cccc(NCCNC(=O)c2cccc(C)c2)c1 | 770 |

Target: T2, Orexin receptor type 2 (Homo sapiens)
Test: Agonist activity at human OX2R expressed in CHOK1 cells at 5 uM by NFAT-response luciferase reporter gene assay relative to orexin-A
Assay type: cell-based
Conditions: CHO-K1

| Structure (SMILES) | Efficacy [%] |
| --- | --- |
| Cc1ccc(S(=O)(=O)n2nc(OC(=O)c3c(-c4ccccc4Cl)noc3C)cc2N)cc1 | 36 |

Target: T2, Orexin receptor type 2 (Homo sapiens)
Test: Agonist activity at human OX2R expressed in CHOK1 cells at 5 uM by calcium mobilization assay relative to orexin-A
Assay type: functional, cell-based
Conditions: CHO-K1

| Structure (SMILES) | Efficacy |
| --- | --- |
| Cc1ccc(S(=O)(=O)n2nc(OC(=O)c3c(-c4ccccc4Cl)noc3C)cc2N)cc1 | inactive |

Test system: CHO-K1
Test: Selectivity index, ratio of EC50 for human OX1R expressed in CHOK1 cells to EC50 for human OX2R expressed in CHOK1 cells
Assay type: cell-based
Conditions: not given

| Structure (SMILES) | Ratio EC50 |
| --- | --- |
| COc1cccc(C(=O)NCCNc2cccc(NS(=O)(=O)c3cc(-c4cccc(C(=O)N(C)C)c4)ccc3OC)c2)c1 | 280 |
| COc1ccc(-c2cccc(C(=O)N(C)C)c2)cc1S(=O)(=O)Nc1cccc(NCCNC(=O)c2ccccc2Cl)c1 | 198 |
| COc1ccccc1C(=O)NCCNc1cccc(NS(=O)(=O)c2cc(-c3cccc(C(=O)N(C)C)c3)ccc2OC)c1 | 105 |
| COc1ccc(-c2cccc(C(=O)N(C)C)c2)cc1S(=O)(=O)Nc1cccc(NCCNC(=O)c2cccc(Cl)c2)c1 | 60 |

Test system: Mus musculus
Test: Induction of wakefullness in OX1R/OX2R double knock out C57BL/6J mouse assessed as increase in wake time by measuring EEG/EMG signals at 260 nmol, icv dosed on every other day during light phase
Assay type: functional, organism-based
Conditions: not given
Summary of the method: as §1

| Structure (SMILES) | Activity |
| --- | --- |
| COc1ccc(-c2cccc(C(=O)N(C)C)c2)cc1S(=O)(=O)Nc1cccc(NCCNC(=O)c2ccccc2N(C)C)c1 [listing 2 of 2 here] | inactive |

Reference: ChEMBL document CHEMBL3621114, “Design and Synthesis of Non-Peptide, Selective Orexin Receptor 2 Agonists” (J Med Chem, 2015)
